UBC9 SUMO inh: SUMOylation inhibition; HTRF SUMOylation assay, SAE1/SAE2 + UBC9, in vitro; AID 2006; inhibition, % at 35 µM; hit rate 0.36% among 290,000; P63279; in the data active means inhibition above about 50%, passing the limit was not always enough
Target sequence (P63279 whole entry, looked up): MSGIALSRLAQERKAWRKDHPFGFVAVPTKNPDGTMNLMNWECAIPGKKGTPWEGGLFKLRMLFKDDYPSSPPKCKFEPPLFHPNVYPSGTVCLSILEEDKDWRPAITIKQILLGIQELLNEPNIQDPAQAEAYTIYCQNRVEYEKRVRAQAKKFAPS
IMP-1 inh: inhibitors of Pseudomonas aeruginosa IMP-1 metallo-beta-lactamase | inhibition, % at 5.6 µM | purified IMP-1, nitrocefin hydrolysis, epi-absorbance fluorescence | hit rate 0.45% among 290,000;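 active means inhibition above the mean plus 3 SD of all compounds in the same screening run, cut at about 4.5% in these data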;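 further: 0% = IMP-1 with DMSO and 100% = DMSO wells lacking enzyme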
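System: Purified IMP-1 | Read-out basis: Percent enzyme inhibition | Controls: IMP-1 with DMSO as 0%, enzyme-free DMSO as 100% | Replicates: One well per compound | Doses: 5.6 µM nominal single concentration | Detection: Epi-absorbance fluorescence, 480 nm excitation, 530 nm emission | Incubation: 25 °C, 15 min preincubation, 25 min reaction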
DNA FID counter: displaces DNA intercalator in HCV helicase counter-screen; DNA fluorescent intercalator displacement, fluorescence; inhibition, % at 7.9 µM; hit rate 0.17% among 290,000; AID 1845; in the data active means inhibition above about 37%;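 further: 0% = vehicle and 100% = reference compound; higher means more ethidium bromide displaced from hairpin DNA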
VIM-2 inhibitor: blocks Pseudomonas aeruginosa VIM-2 metallo-beta-lactamase; purified VIM-2, nitrocefin hydrolysis, epi-absorbance fluorescence; inhibition, % at 5.6 µM; hit rate 0.89% among 290,000; AID 1527;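 active means inhibition above the mean of all tested compounds plus 3 SD, cutoff set per screening run, cut at about 7.5% in these data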;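 further: red hydrolysis product quenches plate fluorescence so inhibitors raise well fluorescence; 0% = enzyme with DMSO and 100% = DMSO without enzyme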
NALP1 inh: blocks the NALP1 inflammasome reconstituted in yeast; S. cerevisiae NALP1/ASC/caspase-1 growth, X-gal OD620, 72 h; hit rate 0.61% among 280,000; inhibition, % at 10 µM; in the data active means inhibition mostly above about 24%, no sharp cut-off; inactive means mostly below about 32%
Mot1-301 SUMO: blocks SUMOylation pathway, rescuing yeast Mot1-301 growth. growth rescue, % at 18.8 µM. S. cerevisiae Mot1-301 growth rescue, ATP luminescence, 38.5C; percent above DMSO median, 100 means doubled. hit rate 1% among 320,000. AID 2716;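 active means every valid replicate shows activation above 250% relative to neutral control wells; inactive means the rest, any valid replicate at or below 250%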;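 further: OY570 slx delta 5 strain wells were the positive control but not used for scaling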
An asterisk follows results filed as active; i = inactive; . = no result shown. Hits are enriched below; roughly 2.9% of the tested compounds scored in any of these assays.

SMILES	UBC9 SUMO inh	IMP-1 inh	DNA FID counter	VIM-2 inhibitor	NALP1 inh	Mot1-301 SUMO
O=[N+]([O-])c1cc(C(F)(F)F)cc([N+](=O)[O-])c1NCCNC(=S)Nc1ccc(Cl)c(Cl)c1	-12	0	5	-2	13	-10
N#C/C(=C\c1cn(Cc2ccccc2)c2ccccc12)C(=O)NCc1ccco1	48	-2	-6	-5	23	6
O=C(O)CCC(=O)Nc1cccc2cccnc12	19	-5	11	0	-5	-17
O=c1[nH]c(SCc2ccc([N+](=O)[O-])cc2)nc2[nH]ncc12	5	-4	2	-1	-4	4
Cc1ccc(C(C[N+](=O)[O-])n2nc(C)cc2C)cc1 (stereo not drawn)	5	0	-4	2	11	624*
CSc1nc2c(c(=O)n1-c1ccc(C)cc1)SCC2	17	-3	-7	-2	28*	-8
CCOC(=O)N1CCc2c(sc(NC(=O)Cc3ccccc3)c2C(=O)c2ccc(OC)cc2)C1	-7	-1	-21	-3	2	-6
COc1cc(/C=N/NC(=O)c2sc3nc(C)cc(C)c3c2N)ccc1O	4	-3	-10	-2	.	-8
CC(C)(C)C1CCC(=NNC(=O)c2cc3c(s2)CCCC3)CC1 (stereo not drawn)	-10	-3	-3	-1	16	542*
COc1ccc(-n2c(C)c([N+](=O)[O-])c3ccc(O)c(CN(C)C)c32)cc1	7	-1	3	-5	24*	2
CC(=O)c1cccc(NC(=O)c2ccc3ccccc3c2)c1	2	-2	-22	-1	12	i
COc1cccc2c3c(c(C)nc12)CCN3c1ccccc1	28	-2	10	11*	8	-4
N#CC1=C(N)Oc2ccc3ccc(O)cc3c2C1c1ccsc1 (stereo not drawn)	18	17*	-45	6	.	.
O=C(C1=C(O)C(=O)N(Cc2ccco2)C1c1cccs1)c1cccs1 (stereo not drawn)	8	-1	-16	-2	23	-6
CCC(O)(CC)C(=O)N/N=C/c1cc(Br)cc(Br)c1O	-3	-1	0	-4	-6	494*
CCC(C(=O)O)N1C(=O)/C(=C/C(C)=C/c2ccccc2)SC1=S (stereo not drawn)	18	1	-11	8.2*	18	-9
CCn1cc(C(=O)NCCN(C)C)c(=O)c2cc(F)c(N3CCN(C)CC3)cc21	18	-2	56*	12*	16	-3
CC(C)NC(=O)N(C)C[C@H]1Oc2c(NC(=O)c3ccc(-c4nccs4)cc3)cccc2C(=O)N([C@@H](C)CO)C[C@H]1C	.	.	.	.	.	6
CN(C)c1cc(NC(=O)CNC(C)(C)C)c2ccccc2n1	18	-1	53*	0	.	-16
CCOc1ccc(-c2c(C#N)c(N)nc3c2c(=O)n(C)c(=O)n3C)cc1OC	23	7.6*	0	-2	-3	-7
CCOc1ccccc1N(C)C(=O)c1cc2c(=O)n(CC)c3ccccc3c2s1	-5	-1	-22	-1	.	2
CCc1ccccc1NC(=O)C(CC)Sc1nc2cc3c(cc2c(=O)n1Cc1ccco1)OCO3 (stereo not drawn)	9	-2	0	-2	35	-16
COc1ccc(F)cc1S(=O)(=O)N1CCC2(CC1)OCCN2S(=O)(=O)c1cccs1	.	.	.	.	.	-1
N#Cc1c2ccc(OCC(N)=O)cc2n2ccccc12	62*	-2	1	2	11	371*
CN(C(=O)COC(=O)c1ccccc1NC(=O)c1ccco1)C1CCS(=O)(=O)C1 (stereo not drawn)	14	-2	-7	-3	1	-2
SMILES	UBC9 SUMO inh	IMP-1 inh	DNA FID counter	VIM-2 inhibitor	NALP1 inh	Mot1-301 SUMO
O=C(N/N=C/c1ccc(Cl)cc1)c1ccc2c(c1)OCO2	-10	17*	-4	0	28	5
Cc1ccc(Cn2c(=O)n(C)c(=O)c3sccc32)cc1	4	-3	-9	-2	-5	5
N=C1C(c2nc(-c3ccc(F)cc3)cs2)=C(O)CN1CCCN1CCOCC1	5	0	13	12*	-3	27
O=C(Oc1cc(-c2ccccc2)no1)c1ccc(F)cc1	4	1	1	-2	5	-8
CCOC(=O)C(C(=O)OCC)C(C(=O)OCC)N1CCOCC1 (stereo not drawn)	-3	-3	11	1	101*	381
CC(C)N1CCC(=NNC(=O)c2cccs2)CC1	3	-4	-11	-2	7	-2
COc1ccccc1/C=C/C=C1\Oc2c(ccc(O)c2CN(C)C)C1=O	20	9.1*	6	2	12	8
N#C/C(=N\Nc1cccc(C(F)(F)F)c1)C(=O)c1ccsc1	2	-4	-18	0	40*	9
CNC(=O)NNC(=O)c1csc(Cc2c(Cl)sc3ccc(Cl)cc23)n1	17	-2	-28	-4	.	-2
COC(=O)c1c(-c2cccs2)csc1NC(=O)c1cccnc1	25	-3	-12	11*	14	.
O=C1/C(=C/c2cccnc2)CCC/C1=C\c1cccnc1	-1	-1	-9	1	78*	111
CCOc1cc(CNc2ccccc2)cc(Br)c1OCc1ccc(F)cc1	-20	-3	-3	-4	43*	4
O=C(Nc1ccc(Cl)cc1)OCc1cncs1	27	-1	0	-3	7	-2
OCCNc1nc(-c2ccccc2)nc2ccccc12	12	-1	-5	0	14	5
CS(=O)(=O)c1ccc2nc(NC(=O)CN3CCC(Cc4ccccc4)CC3)sc2c1	-2	-6	-9	-6	-1	294*
CCCn1c2ccccc2c2cnn(CC(=O)N3CCN(C4CCCCC4)CC3)c(=O)c21	14	1	7	7.8*	18	-2
CC1(C)S[C@@H]2[C@H](NC(=O)COc3ccccc3)C(=O)N2C1C(=O)OCC1CCCCC1 (stereo partly drawn)	.	.	.	.	.	327*
CN(C)CCCN(C(=O)/C=C/c1cccs1)c1nc2c(F)cccc2s1	8	-4	13	-2	7	.
CC(NC(=O)C(=O)NCCCn1ccnc1)c1ccccc1 (stereo not drawn)	4	0	1	0	-6	320*
C#CCOCCOCCOCCNc1nc(N2CCN(C(=O)[C@H]([C@@H](C)CC)n3cc([C@@H](N)Cc4ccc(O)cc4)nn3)CC2)nc(N2CCN(C(=O)[C@H]([C@@H](C)CC)n3cc([C@@H](N)CC(C)C)nn3)CC2)n1	-17	-3	47*	-1	8	14
C#CCOCCOCCOCCNc1nc(N2CCN(C(=O)[C@H]([C@@H](C)CC)n3cc([C@@H](N)Cc4ccc(O)cc4)nn3)CC2)nc(N2CCN(C(=O)[C@H](Cc3ccc(O)cc3)n3cc([C@@H](N)C(C)CC)nn3)CC2)n1 (stereo partly drawn)	-2	-3	45*	-4	-14	-2
CNC(=O)c1ccccc1S(=O)(=O)c1ccccc1C#N	24	-3	2	-3	28*	-14
O=C(O)c1ccc(N2C(=O)c3cccc(Oc4ccc(Cl)cc4)c3C2=O)cc1	7	17*	-26	6	14	2
O=C(COC(=O)c1cccs1)Nc1nnc(-c2ccccc2)o1	.	.	.	.	.	-31

Source: PubChem
